≈ marks a conversion by molar mass, not a printed value. Calls of active or inactive are those of the source. The rule behind the calls is not given here.
Assays:
Enterobacter cloacae = test: Effect on growth of Enterobacter cloacae ATCC BAA 1143 assessed as bacterial growth inhibition measured after 16 to 18 hrs grown in tryptic soy medium by CLSI method; type: organism-based; conditions: in vivo
Summary of the method: (§1)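 CLSI microdilution. Colonies from TSA (16-20 h, 37 °C) suspended in PBS to 0.5 McFarland, then diluted in TSB to ~10^5 CFU/mL. Incubated with serial compound dilutions for 16-20 h at 37 °C. MIC is the lowest concentration inhibiting growth.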

[1] = Effect on growth of Lactobacillus crispatus JV-V01 HM 103 measured after 48 hrs in 5% CO2 by CLSI method; conditions: lactobacillus crispatus jv-v01, 48 h
Bifidobacterium bifidum = test: Effect on growth of Bifidobacterium bifidum 212A ATCC 11863 measured after 48 hrs in anerobic conditions by CLSI method; type: organism-based; conditions: in vivo
HRT-18 cell line = test: Cytotoxicity against human HRT18 cells at > 256 uM measured after 2 hrs by MTS assay; type: cell-based; conditions: hrt-18, 2 h
Caco-2 = test: Cytotoxicity against human Caco2 cells at > 256 uM measured after 2 hrs by MTS assay; type: cell-based; conditions: caco-2, 2 h
[2] = Effect on growth of Lactobacillus gasseri EX336960VC03 HM 400 measured after 48 hrs in 5% CO2 by CLSI method; conditions: lactobacillus gasseri ex336960vc03, 48 h
[3] = system: Lacticaseibacillus paracasei; test: Effect on growth of Lactobacillus casei ATCC 334 measured after 48 hrs in 5% CO2 by CLSI method
Vero = test: Cytotoxicity against African green monkey Vero cells at > 256 uM measured after 2 hrs by MTS assay; type: cell-based; conditions: chlorocebus sabaeus
Clostridioides difficile [4] = test: Antibacterial activity against Clostridium difficile VPI 10463 ATCC 43255 assessed as bacterial growth inhibition incubated for 48 hrs under anaerobic condition by CLSI protocol based assay; type: functional; conditions: ATCC 43255 VPI 10463, 48 h
Summary of the method: (§2)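 Broth microdilution following CLSI guidance. Strains pre-grown anaerobically on BHIS agar (BHI plus yeast extract, vitamin K1, hemin) at 37 °C for 48 h. ~10^5 CFU/mL in BHIS broth added to serial compound dilutions. Incubated anaerobically at 37 °C for 48 h. MIC is the lowest concentration showing visible growth inhibition.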

Clostridioides difficile [5] = test: Antibacterial activity against Clostridium difficile 4118 ATCC BAA 1870 assessed as bacterial growth inhibition incubated for 48 hrs under anaerobic condition by CLSI protocol-based assay; type: functional; conditions: 4118 ATCC BAA 1870, 48 h; summary of the method: as §2
Escherichia coli = test: Effect on growth of Escherichia coli ATCC 25922 assessed as bacterial growth inhibition measured after 16 to 18 hrs by CLSI method; type: organism-based; conditions: in vivo; summary of the method: as §1
[6] = Drug level in CDI patient plasma at 200 mg, po administered every 12 hrs for 10 days and measured 3 to 5 hrs post last dose by LC-MS/MS analysis; type: ADME, organism-based; conditions: human, in vivo
Clostridioides difficile [7] = test: Bactericidal activity against Clostridium difficile 4118 ATCC BAA 1870 assessed as reduction in bacterial colony forming units at 8 fold MIC preincubated followed by re-plating on BHIS agar plate and measured after 24 hrs under anaerobic condition by time-kill assay; type: functional, organism-based
Clostridioides difficile [8] = test: Bactericidal activity against Clostridium difficile 4118 ATCC BAA 1870 incubated for 48 hrs followed by re-plating on BHIS agar plates and measured after 24 hrs; type: functional; conditions: read-out: MBC99.9
[9] = Stability of compound in simulated gastric fluid assessed as parent compound remaining at pH 1.6 measured after 4 hrs by HPLC analysis; type: ADME; conditions: read-out: Stability
Summary of the method: (§3)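 200 µL of a 50 µg/mL methanol stock mixed with 800 µL SGF (pH 1.6) or SIF (pH 6.0), stirred at 37 °C. Sampled at 4 and 8 h for isocratic HPLC (acetonitrile/water 50:50, 1.0 mL/min, 254 nm). Percent remaining calculated as AUC after incubation / AUC before incubation.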

[10] = Stability of compound in simulated gastric fluid assessed as parent compound remaining at pH 1.6 measured after 8 hrs by HPLC analysis; type: ADME; conditions: read-out: Stability; summary of the method: as §3
[11] = Stability of compound in simulated intestinal fluid assessed as parent compound remaining at pH 6 measured after 4 hrs by HPLC analysis; type: ADME; conditions: read-out: Stability; summary of the method: as §3
[12] = Aqueous solubility of compound in PBS buffer at 1 to 100 ug/ml at pH 7.3 to 7.5 measured after 24 hrs by HPLC analysis; type: physicochemical
Summary of the method: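 3 mg compound in 3 mL PBS (pH 7.3-7.5) shaken 24 h at 25 °C, then centrifuged. Supernatant mixed 1:1 with acetonitrile and analysed by HPLC (C18, 1 mL/min). Solubility calculated from a standard curve (1 mg/mL methanol stock) and the dilution factor.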

[13] = Stability of compound in simulated intestinal fluid assessed as parent compound remaining at pH 6 measured after 8 hrs by HPLC analysis; type: ADME; conditions: read-out: Stability; summary of the method: as §3
Clostridioides difficile [14] = test: Bactericidal activity against Clostridium difficile 4118 ATCC BAA 1870 assessed as reduction in bacterial colony forming units at 8 fold MIC preincubated followed by re-plating on BHIS agar plate and measured after 6 hrs under anaerobic condition by time-kill assay relative to control; type: functional; parameters: scale not given: the % may be the effect or the level left
Clostridioides difficile [15] = test: Ratio of MBC99.9 to MIC for Clostridium difficile 4118 ATCC BAA 1870; type: functional
[16] = Cytotoxicity against human HRT18 cells measured after 2 hrs by MTS assay; type: cell-based; conditions: HRT-18 cells
[17] = Cytotoxicity against African green monkey Vero cells measured after 2 hrs by MTS assay; type: cell-based; conditions: chlorocebus sabaeus
[18] = Cytotoxicity against human Caco2 cells measured after 2 hrs by MTS assay; type: cell-based; conditions: Caco-2 cells

| Structure (SMILES) | MIC (Enterobacter cloacae) [µM] | MIC [1] [µM] | MIC (Bifidobacterium bifidum) [µM] | Activity (HRT-18 cell line) | Activity (Caco-2) | MIC [2] | MIC [3] [µM] | Activity (Vero) | MIC (Clostridioides difficile [4]) [µM] | MIC (Clostridioides difficile [5]) [µM] | MIC (Escherichia coli) [µM] | remaining at 4 h [9] [%] | remaining at 8 h [10] [%] | remaining at 4 h [11] [%] | solubility at 24 h [12] [µg/mL] | remaining at 8 h [13] [%] | also measured |
| --- | --- | --- | --- | --- | --- | --- | --- | --- | --- | --- | --- | --- | --- | --- | --- | --- | --- |
| Cc1nc2c([N+](=O)[O-])csc2c(=O)n1Cc1ccccc1 | > 850 | > 425 | > 425 | Non-Toxic | Non-Toxic | > 425 µM | > 425 | Non-Toxic | 56 (≈ 16.9 µg/mL) | 7 (≈ 2.11 µg/mL) | > 850 | – | – | – | – | – | – |
| O=c1[nH]c(/C=C/c2ccccc2F)nc2c([N+](=O)[O-])csc12 | > 807 | > 807 | > 807 | Non-Toxic | Non-Toxic | > 807 µM | > 807 | Non-Toxic | 12 (≈ 3.81 µg/mL) | 6 (≈ 1.9 µg/mL) | > 807 | – | – | – | – | – | – |
| O=c1[nH]c(/C=C/c2ccc(Cl)cc2)nc2c([N+](=O)[O-])csc12 | > 767 | > 767 | > 767 | Non-Toxic | Non-Toxic | > 767 µM | > 767 | Non-Toxic | 6 (≈ 2 µg/mL) | 6 (≈ 2 µg/mL) | > 767 | – | – | – | – | – | – |
| CCc1c(Cl)c(O)c(Cl)c(O)c1C(=O)O[C@H]1[C@H](O)[C@H](OC)[C@H](OC/C2=C\C=C\C[C@H](O)/C(C)=C/[C@H](CC)[C@@H](O[C@@H]3OC(C)(C)[C@@H](OC(=O)C(C)C)[C@H](O)[C@@H]3O)/C(C)=C/C(C)=C/C[C@@H]([C@@H](C)O)OC2=O)O[C@@H]1C [FIDAXOMICIN] | – | 30 (≈ 31.7 µg/mL) | > 242 | – | – | <= 2 uM | > 242 | – | 0.1 (≈ 0.106 µg/mL) | 0.1 (≈ 0.106 µg/mL) | – | – | – | – | – | – | Cp [6]: 25 to 50 ng/mL; Activity (Clostridioides difficile [7]): Active |
| O=c1[nH]c(/C=C/c2ccc(F)cc2)nc2c([N+](=O)[O-])csc12 | > 807 | > 807 | > 807 | Non-Toxic | Non-Toxic | > 807 µM | > 807 | Non-Toxic | 6 (≈ 1.9 µg/mL) | 3 (≈ 0.952 µg/mL) | > 807 | 50 | 48 | 60 | 14.8 (≈ 46.6 µM) | 51 | MBC (Clostridioides difficile [8]): 6 µM (≈ 1.9 µg/mL); Activity (Clostridioides difficile [14]): 100%; Ratio (Clostridioides difficile [15]): 2 |
| Cc1nc(N2CCOCC2)c2scc([N+](=O)[O-])c2n1 | > 913 | > 913 | > 913 | Non-Toxic | Non-Toxic | > 913 µM | > 913 | Non-Toxic | 14 (≈ 3.92 µg/mL) | 14 (≈ 3.92 µg/mL) | > 913 | < 10 | < 10 | 79 | 18.7 (≈ 66.7 µM) | 80 | – |
| Cc1nc2c([N+](=O)[O-])csc2c(=O)n1CCCc1ccccc1 | > 777 | > 777 | > 777 | Non-Toxic | Non-Toxic | > 777 µM | > 777 | Non-Toxic | 12 (≈ 3.95 µg/mL) | 12 (≈ 3.95 µg/mL) | > 777 | 45 | < 10 | < 10 | 10.8 (≈ 32.7 µM) | < 10 | – |
| Cc1nc2c([N+](=O)[O-])csc2c(=O)[nH]1 | > 1212 | > 1212 | > 1212 | Non-Toxic | Non-Toxic | > 1212 µM | > 1212 | Non-Toxic | 38 (≈ 8.03 µg/mL) | 19 (≈ 4.01 µg/mL) | > 1212 | 90 | 90 | 91 | > 500 | 76 | CC50 at 2 h [16]: > 606 µM; CC50 at 2 h [17]: > 606 µM; CC50 at 2 h [18]: > 606 µM |
| Cc1nc2c([N+](=O)[O-])csc2c(=O)n1Cc1ccc([N+](=O)[O-])cc1 | > 739 | > 739 | > 739 | Non-Toxic | Non-Toxic | > 739 µM | > 739 | Non-Toxic | 12 (≈ 4.16 µg/mL) | 6 (≈ 2.08 µg/mL) | > 739 | > 95 | > 95 | > 95 | 12.7 (≈ 36.8 µM) | 90 | – |

Reference: ChEMBL document CHEMBL4334504 (J Med Chem, 2019)
